Measured values gathered from unrelated publications.
Each line is one published result; the experiments were not run side by side.
Target: Myosin-IIIb (MYO3B, Homo sapiens, UniProt Q8WXR4)
Sequence (Q8WXR4 1-1341, as in one of the studies): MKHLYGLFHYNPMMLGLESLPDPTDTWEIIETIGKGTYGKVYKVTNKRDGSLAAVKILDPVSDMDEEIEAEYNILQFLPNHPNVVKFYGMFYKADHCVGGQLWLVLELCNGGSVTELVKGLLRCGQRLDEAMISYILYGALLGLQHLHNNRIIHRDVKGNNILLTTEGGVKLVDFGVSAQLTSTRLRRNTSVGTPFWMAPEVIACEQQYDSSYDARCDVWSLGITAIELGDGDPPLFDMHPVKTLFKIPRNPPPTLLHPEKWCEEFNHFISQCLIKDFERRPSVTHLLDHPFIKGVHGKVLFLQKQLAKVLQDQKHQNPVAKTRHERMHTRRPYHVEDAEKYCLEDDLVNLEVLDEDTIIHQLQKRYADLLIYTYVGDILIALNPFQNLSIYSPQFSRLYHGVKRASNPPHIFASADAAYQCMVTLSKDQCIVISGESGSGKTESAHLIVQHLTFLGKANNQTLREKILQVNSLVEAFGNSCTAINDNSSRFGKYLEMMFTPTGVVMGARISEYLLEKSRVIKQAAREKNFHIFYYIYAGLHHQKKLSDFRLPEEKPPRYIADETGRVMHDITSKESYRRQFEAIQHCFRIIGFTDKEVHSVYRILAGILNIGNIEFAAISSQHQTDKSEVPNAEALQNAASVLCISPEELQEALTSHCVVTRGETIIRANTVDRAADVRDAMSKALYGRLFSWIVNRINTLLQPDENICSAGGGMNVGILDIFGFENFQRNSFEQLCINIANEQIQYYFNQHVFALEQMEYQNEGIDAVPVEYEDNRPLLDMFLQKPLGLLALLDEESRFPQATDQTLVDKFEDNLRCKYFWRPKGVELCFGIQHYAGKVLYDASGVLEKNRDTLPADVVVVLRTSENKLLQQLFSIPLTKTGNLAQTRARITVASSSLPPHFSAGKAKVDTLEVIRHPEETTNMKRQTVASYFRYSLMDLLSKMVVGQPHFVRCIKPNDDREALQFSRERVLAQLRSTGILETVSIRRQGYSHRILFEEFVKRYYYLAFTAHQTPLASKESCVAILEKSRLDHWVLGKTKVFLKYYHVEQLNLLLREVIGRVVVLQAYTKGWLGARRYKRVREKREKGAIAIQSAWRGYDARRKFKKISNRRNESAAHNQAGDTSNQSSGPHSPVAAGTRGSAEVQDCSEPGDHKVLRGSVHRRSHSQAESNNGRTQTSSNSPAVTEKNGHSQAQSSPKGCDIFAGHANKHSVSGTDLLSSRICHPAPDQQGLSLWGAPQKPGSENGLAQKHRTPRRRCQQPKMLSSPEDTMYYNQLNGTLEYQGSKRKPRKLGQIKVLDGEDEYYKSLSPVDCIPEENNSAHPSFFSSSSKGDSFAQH

SMILES	assay	conditions	remaining binding
O=C(c1ccc(Nc2ncc(Cl)c(-c3cc4ccccc4s3)n2)cc1)N1CCC(N2CCCC2)CC1	binding, competition with immobilised ligand	1 µM	100%
CNCc1ccccc1-c1csc([C@@H](C)Nc2nc(C)nc3cc(OC)c(OC)cc23)c1	cell-free assay, competition with immobilised ligand	1 µM	47%
CN(C)c1nccc(-c2cnn3ncccc23)n1	binding	1 µM	100%
COc1ncc2cc3ccccc3nc2c1C#N	binding, competition with immobilised ligand	5 µM	96%
Cc1nc(N2CC[C@@H](O)C2)ncc1-c1cc(C(F)(F)F)cc2[nH]ncc12	binding, competition with immobilised ligand	1 µM	93%
O=C(NCCCN1CCOCC1)c1ccc(Nc2ncc(Cl)c(-c3ccc(Cl)s3)n2)cc1	binding, competition with immobilised ligand	1 µM	100%
COc1cnc(Nc2cccc(S(N)(=O)=O)c2)nc1N1CCN(c2ccccc2)CC1	binding, competition with immobilised ligand	1 µM	100%
CN(CCCC(F)(F)F)c1nccc(-c2cnn3ncccc23)n1	binding	1 µM	92%
COc1cnc(Nc2cccc(S(N)(=O)=O)c2)nc1N1CCN(c2ccccc2)C(=O)C1	binding, competition with immobilised ligand	1 µM	94%
CCC(=O)N[C@@H]1CC[C@H](C(=O)N(C)c2ccc(-c3nc4ccccc4o3)cc2)C1	cell-free assay, competition with immobilised ligand	1 µM	100%
C[C@@H]1CCN(c2nccc(-c3cnn4ncccc34)n2)C1	binding	1 µM	100%
O=C(NCC1CCOCC1)c1n[nH]cc1NC(=O)c1c(F)cccc1F	binding, competition with immobilised ligand	1 µM	100%
Nc1ncc2c(n1)-c1c([nH]c3ccc(C#CC4CC4)cc13)CCCC2	binding, competition with immobilised ligand	1 µM	75%
COc1ccnn2ncc(-c3ccnc(N(C)C)n3)c12	binding	1 µM	100%
CC1=C(C#N)C(c2ccc3c(c2)c(NC(=O)c2ccccc2C)nn3C)C(C#N)=C(C)N1	binding, competition with immobilised ligand	1 µM	100%
Cc1cnc(Nc2ccc(C(=O)N3CCC(N4CCCC4)CC3)cc2)nc1-c1cc2ccccc2s1	binding, competition with immobilised ligand	1 µM	100%
CC1CCCN1c1nccc(-c2cnn3ncccc23)n1 (stereo not drawn)	binding	1 µM	100%
FC(F)(F)c1ccc2c(c1)nc(-c1cccnc1)n2C1CC1	cell-free assay, competition with immobilised ligand	1 µM	67%
N[C@H]1CCN(c2nccc(-c3cnn4ncccc34)n2)C1	binding	1 µM	100%
C[C@@H]1CN(c2cc(-c3n[nH]c4ccc(OC5(C)CC5)cc34)ncn2)C[C@H](C)O1	cell-free assay, competition with immobilised ligand	0.1 µM	89%
FC(F)(F)Oc1cccc(-c2cnc3ccc(-c4ccncc4)nn23)c1	cell-free assay, competition with immobilised ligand	5 µM	100%
